Data on 22 compounds can be found in ChEMBL document CHEMBL1153233, “Novel substituted (Z)-5-((N-benzyl-1H-indol-3-yl)methylene)imidazolidine-2,4-diones and 5-((N-benzyl-1H-indol-3-yl)methylene)pyrimidine-2,4,6(1H,3H,5H)-triones as potent radio-sensitizing agents” (2010).

The subject of the experiment is HT-29. Put plainly: Radiosensitization activity against human HT-29 cells assessed as survival relative to control. The format is functional. In outline:
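HT-29 colorectal adenocarcinoma cells exposed to analog at 25 µM (or DMSO vehicle) for 2 h at 37 °C, then irradiated with 4 Gy. Analog washed off, cells kept 14 days in fresh medium, colonies stained with crystal violet and counted. Surviving fraction taken as colonies over cells treated. Relative survival is survival with radiation plus analog divided by survival with radiation alone, with vehicle set at 1.0.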
Regarding `O=C1NC(=O)C(=Cc2cn(Cc3ccccc3)c3ccccc23)C(=O)N1`, the Ratio amounted to 1.35.
Take `O=C1NC(=O)C(=Cc2cn(Cc3ccc(Cl)cc3)c3ccccc23)C(=O)N1`: the Ratio stood at 0.91.
For `COc1ccc(Cn2cc(C=C3C(=O)NC(=O)NC3=O)c3ccccc32)cc1` the value was 1.18; for `O=C1NC(=O)C(=Cc2cn(Cc3ccccc3Br)c3ccccc23)C(=O)N1`, 1.14; for `O=C1NC(=O)/C(=C/c2cn(Cc3ccc(F)cc3)c3ccccc23)N1`, 0.91.
The result for `Cc1ccc(Cn2cc(/C=C3\NC(=O)NC3=O)c3ccccc32)cc1` reads 1.06; that for `N#Cc1ccc(Cn2cc(C=C3C(=O)NC(=O)NC3=O)c3ccccc32)cc1`, 0.23; that for `COC(=O)c1ccc(Cn2cc(C=C3C(=O)NC(=O)NC3=O)c3ccccc32)cc1`, 0.64.
The result for `O=C1NC(=O)/C(=C/c2cn(Cc3ccccc3)c3ccc(Cl)cc23)N1` reads 1.38; that for `O=C1NC(=O)/C(=C/c2cn(Cc3ccccc3Br)c3ccccc23)N1`, 1.18.
For `Cc1ccc2c(c1)c(/C=C1\NC(=O)NC1=O)cn2Cc1ccccc1`, the Ratio is 1.18.
With `COc1ccc2c(c1)c(C=C1C(=O)NC(=O)NC1=O)cn2Cc1ccccc1`, the Ratio turned out to be 1.73.
For the compound `O=C1NC(=O)/C(=C/c2cn(Cc3ccccc3)c3ccc(Br)cc23)N1`, the Ratio was determined as 1.06.
For `O=C1NC(=O)/C(=C/c2cn(Cc3ccc([N+](=O)[O-])cc3)c3ccccc23)N1` the value was 1.14; for `N#Cc1ccc(Cn2cc(/C=C3\NC(=O)NC3=O)c3ccccc32)cc1`, 1.53; for `O=C1NC(=O)C(=Cc2cn(Cc3ccc([N+](=O)[O-])cc3)c3ccccc23)C(=O)N1`, 0.44.
The result for `COC(=O)c1ccc(Cn2cc(/C=C3\NC(=O)NC3=O)c3ccccc32)cc1` reads 1; that for `COc1ccc(Cn2cc(/C=C3\NC(=O)NC3=O)c3cc(Br)ccc32)cc1`, 1.29; that for `O=C1NC(=O)/C(=C/c2cn(Cc3ccc(Cl)cc3)c3ccccc23)N1`, 1.44.
For `O=C1NC(=O)/C(=C/c2cn(Cc3ccccc3)c3ccccc23)N1`, the Ratio amounted to 1.3.
With `O=C1NC(=O)C(=Cc2cn(Cc3ccccc3)c3ccc(Cl)cc23)C(=O)N1`, the Ratio is listed as 1.38.
On to `COc1ccc2c(c1)c(/C=C1\NC(=O)NC1=O)cn2Cc1ccccc1`, for which the Ratio amounted to 1.38.
